Columns and labels:
[1] = molecular target: Potassium voltage-gated channel subfamily A member 3 (Homo sapiens, UniProt P22001); assay: Inhibition of Kv1.3 potassium channel expressed in mouse L929 cells by whole cell patch clamp; type: cell-based
Method in brief: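 Currents were evoked by 500 ms pulses to 40 mV every 45 s. Each compound was run three times at 4–5 concentrations, each on a different cell. IC50 came from a Hill fit of the reduction in area under the current curve.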

[2] = molecular target: Potassium voltage-gated channel subfamily A member 5 (Homo sapiens) (UniProt P22460); assay: Inhibition of Kv1.5 potassium channel by whole cell patch clamp
Sequence of Potassium voltage-gated channel subfamily A member 5 (Homo sapiens) (P22460 whole entry): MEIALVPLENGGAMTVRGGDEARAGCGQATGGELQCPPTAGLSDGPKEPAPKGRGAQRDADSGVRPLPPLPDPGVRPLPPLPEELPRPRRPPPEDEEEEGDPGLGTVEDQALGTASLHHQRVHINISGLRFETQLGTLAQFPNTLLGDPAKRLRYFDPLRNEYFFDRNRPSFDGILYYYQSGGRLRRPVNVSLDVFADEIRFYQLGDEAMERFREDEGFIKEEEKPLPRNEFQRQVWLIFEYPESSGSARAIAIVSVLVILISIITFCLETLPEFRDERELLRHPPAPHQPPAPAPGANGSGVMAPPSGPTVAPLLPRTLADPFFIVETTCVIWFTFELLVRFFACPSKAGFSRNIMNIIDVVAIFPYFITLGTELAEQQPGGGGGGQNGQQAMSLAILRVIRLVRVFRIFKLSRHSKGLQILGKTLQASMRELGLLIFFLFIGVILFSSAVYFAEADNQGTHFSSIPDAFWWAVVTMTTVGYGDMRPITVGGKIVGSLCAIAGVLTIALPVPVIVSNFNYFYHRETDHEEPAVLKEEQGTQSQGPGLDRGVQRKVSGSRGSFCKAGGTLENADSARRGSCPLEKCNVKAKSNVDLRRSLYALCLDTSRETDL
Method in brief: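 Currents were recorded by whole-cell patch clamp from MEL-C88 cells. Each compound was tested three times at 4–5 concentrations, each experiment on a different cell. IC50 came from a Hill-equation fit of the reduction in area under the current curve.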

[3] = Selectivity for Kv1.3 potassium channel over Kv1.5 potassium channel
[4] = Half life in po dosed rhesus monkey; type: ADME, organism-based, Macaca mulatta; conditions: in vivo
[5] = Half life in po dosed rat; type: ADME, organism-based; conditions: in vivo

Sequence of Potassium voltage-gated channel subfamily A member 3 (P22001 whole entry): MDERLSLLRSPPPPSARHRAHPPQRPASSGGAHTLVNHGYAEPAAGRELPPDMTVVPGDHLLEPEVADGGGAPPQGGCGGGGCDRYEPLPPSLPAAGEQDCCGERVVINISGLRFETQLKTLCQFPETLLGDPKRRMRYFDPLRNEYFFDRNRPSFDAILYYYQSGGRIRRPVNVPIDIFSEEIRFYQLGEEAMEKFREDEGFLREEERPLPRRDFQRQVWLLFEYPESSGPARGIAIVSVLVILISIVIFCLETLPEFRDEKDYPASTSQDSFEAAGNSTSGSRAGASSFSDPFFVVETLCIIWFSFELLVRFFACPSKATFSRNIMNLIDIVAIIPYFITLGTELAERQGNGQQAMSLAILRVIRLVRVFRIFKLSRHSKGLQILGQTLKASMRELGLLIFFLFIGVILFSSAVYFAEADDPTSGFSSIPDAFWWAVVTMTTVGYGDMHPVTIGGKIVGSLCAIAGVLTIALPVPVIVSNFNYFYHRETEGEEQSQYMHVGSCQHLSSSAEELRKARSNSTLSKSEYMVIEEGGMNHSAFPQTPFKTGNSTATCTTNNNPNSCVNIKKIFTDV

SMILES	IC50 [1]	IC50 [2]	Ratio IC50 (Kv1.5/Kv1.3) [3]	half-life [4]	half-life [5]
O=c1c(OCCCCOc2ccccc2)c(-c2ccccc2)oc2ccccc12	1 µM	10 µM	10		
COc1cc2nc3occc3c(OCCCCOc3ccccc3)c2cc1OC	0.15 µM	0.48 µM	3.2		
c1ccc(OCCCCOc2cccc3occc23)cc1	0.65 µM	1 µM			
COc1c2occc2c(OCCCCOc2ccccc2)c2c(=O)cc(C)oc12	1.5 µM	2.5 µM	1.67		
COc1cccc2c(=O)c3ccccc3n(CCCCOc3ccccc3)c12	0.165 µM	0.45 µM	2.73		
O=c1ccc2c(OCCCCOc3ccccc3)c3ccoc3cc2o1		0.045 µM		6.7 h	3 h
O=c1c2ccccc2n(CCCCOc2ccccc2)c2occc12	1 µM	2 µM	2		
Cc1cc(=O)c2c(OCCCCOc3ccccc3)c3ccoc3cc2o1	0.233 µM	0.31 µM	1.33		
Cn1c(=O)cc(OCCCCOc2ccccc2)c2ccccc21	0.67 µM	1.5 µM			
S=c1ccc2c(OCCCCOc3ccccc3)c3ccoc3cc2o1	0.017 µM	0.38 µM	22		
c1ccc(OCCCCOc2ncnc3ccccc23)cc1		25 µM			
O=c1ccc2c(OCCCCOc3ccccc3)cccc2o1	0.15 µM	0.52 µM	3.47		
c1ccc(OCCCCOc2cccc3ccccc23)cc1	15 µM				
O=c1ccoc2cc3occc3c(OCCCCOc3ccccc3)c12	0.17 µM	0.2 µM			
O=C1c2ccccc2C(=O)c2c(OCCCCOc3ccccc3)cccc21	7 µM	10 µM	1.43		
c1ccc(OCCCCOc2ccnc3ccccc23)cc1	> 10 µM	3.5 µM	< 0.35		
c1ccc(OCCCCOc2ccccc2)cc1	20 µM				
COc1c2occc2c(OC)c2c(OCCCCOc3ccccc3)cc(=O)oc12	0.45 µM	0.85 µM	1.89		
COc1c2ccoc2c(OCCCCOc2ccccc2)c2oc(=O)cc(C)c12	0.318 µM	0.28 µM	0.88		
O=c1ccc2cc3ccoc3c(OCCCCOc3ccccc3)c2o1	1 µM	1 µM			
c1ccc(OCCCCOc2c3ccccc3nc3occc23)cc1	1 µM	2 µM	2		
c1ccc(OCCCCOC2c3ccccc3Oc3ccccc32)cc1	12 µM	15 µM			
COc1c2ccoc2cc2oc(=O)ccc12 [BERGAPTEN]	101 µM	177 µM	1.75		
O=c1cc(OCCCCOc2ccccc2)c2ccccc2o1	0.89 µM	1.5 µM	1.69		

From ChEMBL document CHEMBL1158362, “4-Phenoxybutoxy-substituted heterocycles--a structure-activity relationship study of blockers of the lymphocyte potassium channel Kv1.3” (Eur J Med Chem, 2009)
